Source: ChEMBL document CHEMBL4373653, “FgaPT2, a biocatalytic tool for alkyl-diversification of indole natural products” (Medchemcomm, 2019)
Active and inactive are the calls of the source. The calls are words filed in the database; no cut-off is given here.

What was measured:
[1] = system: HCT-116; experiment: Cytotoxicity against human HCT116 cells incubated for 48 hrs by Celltiter-blue assay; assay type: cell-based; conditions: HCT-116, 48 h
Method in brief: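 HCT-116 cells, 2.0e3 per well in McCoy's medium, grown 24 h. A baseline CellTiter-Blue reading (90 min, 37 °C; ex 544/em 590 nm) was taken at treatment. Serial dilutions were added at 4X in medium and incubated 48 h, then read again with CellTiter-Blue. Growth was expressed relative to untreated cells, four-parameter dose-response fit to IC50, n = 2, Taxol internal control.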

[2] = biological target: T1, Tryptophan dimethylallyltransferase (Neosartorya fumigata (strain ATCC MYA-4609 / Af293 / CBS 101355 / FGSCA1100) (Aspergillus fumigatus)) (UniProt Q50EL0); experiment: Substrate activity at recombinant N-terminal His6-fusion tagged Aspergillus fumigatus FgaPT2 expressed in Escherichia coli BL21 (DE3) assessed as alkylation of L-tryptophan by measuring product formation at pH 7.5 in Tris buffer after 16 hrs by RP-HPLC analysis
T1 sequence (whole entry): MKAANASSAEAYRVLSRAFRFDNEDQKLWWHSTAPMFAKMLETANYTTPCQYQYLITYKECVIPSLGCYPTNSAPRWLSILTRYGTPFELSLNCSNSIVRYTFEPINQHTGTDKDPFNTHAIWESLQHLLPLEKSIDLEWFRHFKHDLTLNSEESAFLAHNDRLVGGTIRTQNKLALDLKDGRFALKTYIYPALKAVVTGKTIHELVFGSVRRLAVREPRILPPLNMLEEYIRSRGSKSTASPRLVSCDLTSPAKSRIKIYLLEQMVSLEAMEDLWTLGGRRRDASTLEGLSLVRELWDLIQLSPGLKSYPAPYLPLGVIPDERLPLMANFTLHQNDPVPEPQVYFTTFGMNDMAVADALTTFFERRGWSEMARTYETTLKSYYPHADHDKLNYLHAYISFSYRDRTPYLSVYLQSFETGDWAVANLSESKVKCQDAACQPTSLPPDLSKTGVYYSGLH
Method in brief: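 The enzyme was codon-optimized and purified by Ni-NTA. Reaction: 1.2 mM alkyl-PP donor, 1 mM L-Trp, 5 μM FgaPT2 in 25 mM Tris pH 7.5, 5 mM MgCl2, 50 mM KCl, 35 °C for 16 h. It was quenched with an equal volume of methanol and centrifuged. Analysis was by RP-HPLC (C18, water/0.1% TFA–acetonitrile gradient, A254). Negative controls omitted the enzyme or the donor.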

[3] = substrate: O=P(O)(O)OP(=O)(O)OCc1ccccc1; conditions: Aspergillus fumigatus Af293
[4] = substrate: COc1ccccc1COP(=O)(O)OP(=O)(O)O; conditions: Aspergillus fumigatus Af293
[5] = substrate: O=P(O)(O)OP(=O)(O)OCC=C1CCCCC1; conditions: Aspergillus fumigatus Af293
[6] = substrate: O=P(O)(O)OP(=O)(O)OCC=C1CCCC1; conditions: Aspergillus fumigatus Af293
[7] = substrate: C/C=C/COP(=O)(O)OP(=O)(O)O; conditions: Aspergillus fumigatus Af293
[8] = substrate: COc1cccc(COP(=O)(O)OP(=O)(O)O)c1; conditions: Aspergillus fumigatus Af293
[9] = substrate: O=P(O)(O)OP(=O)(O)OCc1ccc(F)cc1; conditions: Aspergillus fumigatus Af293
[10] = substrate: O=P(O)(O)OP(=O)(O)OCc1ccc(Br)cc1; conditions: Aspergillus fumigatus Af293
[11] = substrate: CCC(=CCOP(=O)(O)OP(=O)(O)O)CC; conditions: Aspergillus fumigatus Af293
[12] = substrate: O=P(O)(O)OP(=O)(O)OCc1ccc(Cl)cc1; conditions: Aspergillus fumigatus Af293
[13] = substrate: O=P(O)(O)OP(=O)(O)OCc1ccccc1; conditions: Aspergillus fumigatus Af293; remark: listed apart in the source
[14] = substrate: COc1ccccc1COP(=O)(O)OP(=O)(O)O; conditions: Aspergillus fumigatus Af293; remark: listed apart in the source
[15] = substrate: O=P(O)(O)OP(=O)(O)OCC1=CCCCC1; conditions: Aspergillus fumigatus Af293
[16] = substrate: O=P(O)(O)OP(=O)(O)OCC=C1CCCCC1; conditions: Aspergillus fumigatus Af293; remark: listed apart in the source
[17] = substrate: CC/C(C)=C/COP(=O)(O)OP(=O)(O)O; conditions: Aspergillus fumigatus Af293
[18] = substrate: C/C(Br)=C/COP(=O)(O)OP(=O)(O)O; conditions: Aspergillus fumigatus Af293
[19] = substrate: C/C=C/C=C(\C)COP(=O)(O)OP(=O)(O)O; conditions: Aspergillus fumigatus Af293
[20] = substrate: O=P(O)(O)OP(=O)(O)OCC=C1CCCC1; conditions: Aspergillus fumigatus Af293; remark: listed apart in the source
[21] = substrate: C=C/C=C/COP(=O)(O)OP(=O)(O)O; conditions: Aspergillus fumigatus Af293
[22] = substrate: C=C/C=C(\C)COP(=O)(O)OP(=O)(O)O; conditions: Aspergillus fumigatus Af293
[23] = substrate: C/C=C/COP(=O)(O)OP(=O)(O)O; conditions: Aspergillus fumigatus Af293; remark: listed apart in the source
[24] = substrate: COc1cccc(COP(=O)(O)OP(=O)(O)O)c1; conditions: Aspergillus fumigatus Af293; remark: listed apart in the source
[25] = substrate: O=P(O)(O)OP(=O)(O)OCc1ccc(F)cc1; conditions: Aspergillus fumigatus Af293; remark: listed apart in the source
[26] = substrate: CC(C)=C/C=C/COP(=O)(O)OP(=O)(O)O; conditions: Aspergillus fumigatus Af293
[27] = substrate: O=P(O)(O)OP(=O)(O)OCc1ccc(Br)cc1; conditions: Aspergillus fumigatus Af293; remark: listed apart in the source
[28] = substrate: C/C(Cl)=C/COP(=O)(O)OP(=O)(O)O; conditions: Aspergillus fumigatus Af293
[29] = substrate: CCC(=CCOP(=O)(O)OP(=O)(O)O)CC; conditions: Aspergillus fumigatus Af293; remark: listed apart in the source
[30] = substrate: O=P(O)(O)OP(=O)(O)OCc1ccc(Cl)cc1; conditions: Aspergillus fumigatus Af293; remark: listed apart in the source
[31] = substrate: O=P(O)(O)OP(=O)(O)OCc1ccccc1; conditions: Aspergillus fumigatus Af293; remark: listed apart in the source
[32] = substrate: COc1ccccc1COP(=O)(O)OP(=O)(O)O; conditions: Aspergillus fumigatus Af293; remark: listed apart in the source
[33] = substrate: O=P(O)(O)OP(=O)(O)OCC1=CCCCC1; conditions: Aspergillus fumigatus Af293; remark: listed apart in the source
[34] = substrate: O=P(O)(O)OP(=O)(O)OCC=C1CCCCC1; conditions: Aspergillus fumigatus Af293; remark: listed apart in the source
[35] = substrate: CC/C(C)=C/COP(=O)(O)OP(=O)(O)O; conditions: Aspergillus fumigatus Af293; remark: listed apart in the source
[36] = substrate: C/C=C/C=C(\C)COP(=O)(O)OP(=O)(O)O; conditions: Aspergillus fumigatus Af293; remark: listed apart in the source
[37] = substrate: O=P(O)(O)OP(=O)(O)OCC=C1CCCC1; conditions: Aspergillus fumigatus Af293; remark: listed apart in the source
[38] = substrate: C=C/C=C/COP(=O)(O)OP(=O)(O)O; conditions: Aspergillus fumigatus Af293; remark: listed apart in the source
[39] = substrate: C=C/C=C(\C)COP(=O)(O)OP(=O)(O)O; conditions: Aspergillus fumigatus Af293; remark: listed apart in the source
[40] = substrate: C/C=C/COP(=O)(O)OP(=O)(O)O; conditions: Aspergillus fumigatus Af293; remark: listed apart in the source
[41] = substrate: COc1cccc(COP(=O)(O)OP(=O)(O)O)c1; conditions: Aspergillus fumigatus Af293; remark: listed apart in the source
[42] = substrate: O=P(O)(O)OP(=O)(O)OCc1ccc(F)cc1; conditions: Aspergillus fumigatus Af293; remark: listed apart in the source
[43] = substrate: CC(C)=C/C=C/COP(=O)(O)OP(=O)(O)O; conditions: Aspergillus fumigatus Af293; remark: listed apart in the source
[44] = substrate: O=P(O)(O)OP(=O)(O)OCc1ccc(Br)cc1; conditions: Aspergillus fumigatus Af293; remark: listed apart in the source
[45] = substrate: C/C(Cl)=C/COP(=O)(O)OP(=O)(O)O; conditions: Aspergillus fumigatus Af293; remark: listed apart in the source
[46] = substrate: CCC(=CCOP(=O)(O)OP(=O)(O)O)CC; conditions: Aspergillus fumigatus Af293; remark: listed apart in the source

CC/C(C)=C/Cc1ccc2[nH]c3c4[nH]c5ccccc5c4c4c(c3c2c1)C(=O)NC4O (stereo not given)
IC50 [1]: 38 µM

CCC(=CCc1ccc2[nH]c3c4[nH]c5ccccc5c4c4c(c3c2c1)C(=O)NC4O)CC (stereo not given)
IC50 [1]: 35 µM

COc1ccc(COP(=O)(O)OP(=O)(O)O)cc1
Activity [2]: inactive

COc1ccc(COP(=O)(O)OP(=O)(O)O)c(OC)c1
Activity [2]: inactive

CC(=O)COP(=O)(O)OP(=O)(O)O
Activity [2]: inactive

CC(C)=CCc1ccc2[nH]c3c4[nH]c5ccccc5c4c4c(c3c2c1)C(=O)NC4O (stereo not given)
IC50 [1]: 62 µM

O=P(O)(O)OP(=O)(O)OCc1cc(F)cc(F)c1
Activity [2]: inactive

O=[N+]([O-])c1ccc(COP(=O)(O)OP(=O)(O)O)cc1
Activity [2]: inactive

O=C1NC(O)c2c1c1c3cc(CC=C4CCCC4)ccc3[nH]c1c1[nH]c3ccccc3c21 (stereo not given)
IC50 [1]: 58 µM

O=C1NC(O)c2c1c1c3cc(CC4=CCCCC4)ccc3[nH]c1c1[nH]c3ccccc3c21 (stereo not given)
IC50 [1]: 61 µM

O=C1NC(O)c2c1c1c3cc(CC=C4CCCCC4)ccc3[nH]c1c1[nH]c3ccccc3c21 (stereo not given)
IC50 [1]: 31 µM

C=C(C)COP(=O)(O)OP(=O)(O)O
Activity [2]: inactive

O=C1NC(O)c2c1c1c3ccccc3[nH]c1c1[nH]c3ccccc3c21 (stereo not given)
IC50 [1]: 11 µM

COc1ccc(COP(=O)(O)OP(=O)(O)O)cc1OC
Activity [2]: inactive

COc1cc(COP(=O)(O)OP(=O)(O)O)cc(OC)c1OC
Activity [2]: inactive

Cc1ccc(COP(=O)(O)OP(=O)(O)O)cc1
Activity [2]: inactive

B1: Tryptophan dimethylallyltransferase (Neosartorya fumigata (strain ATCC MYA-4609 / Af293 / CBS 101355 / FGSCA1100) (Aspergillus fumigatus)), Q50EL0 (protein)
chain: MKAANASSAEAYRVLSRAFRFDNEDQKLWWHSTAPMFAKMLETANYTTPCQYQYLITYKECVIPSLGCYPTNSAPRWLSILTRYGTPFELSLNCSNSIVRYTFEPINQHTGTDKDPFNTHAIWESLQHLLPLEKSIDLEWFRHFKHDLTLNSEESAFLAHNDRLVGGTIRTQNKLALDLKDGRFALKTYIYPALKAVVTGKTIHELVFGSVRRLAVREPRILPPLNMLEEYIRSRGSKSTASPRLVSCDLTSPAKSRIKIYLLEQMVSLEAMEDLWTLGGRRRDASTLEGLSLVRELWDLIQLSPGLKSYPAPYLPLGVIPDERLPLMANFTLHQNDPVPEPQVYFTTFGMNDMAVADALTTFFERRGWSEMARTYETTLKSYYPHADHDKLNYLHAYISFSYRDRTPYLSVYLQSFETGDWAVANLSESKVKCQDAACQPTSLPPDLSKTGVYYSGLH
Km [3]: 220 µM
Km [4]: 570 µM
Km [5]: 1400 µM
Km [6]: 310 µM
Km [7]: 140 µM
Km [8]: 730 µM
Km [9]: 400 µM
Km [10]: 320 µM
Km [11]: 370 µM
kcat/Km [12]: 7.67 M⁻¹ s⁻¹
kcat/Km [13]: 103 M⁻¹ s⁻¹
kcat/Km [14]: 56.7 M⁻¹ s⁻¹
kcat/Km [15]: 16.7 M⁻¹ s⁻¹
kcat/Km [16]: 36.7 M⁻¹ s⁻¹
kcat/Km [17]: 350 M⁻¹ s⁻¹
kcat/Km [18]: 21.7 M⁻¹ s⁻¹
kcat/Km [19]: 200 M⁻¹ s⁻¹
kcat/Km [20]: 267 M⁻¹ s⁻¹
kcat/Km [21]: 650 M⁻¹ s⁻¹
kcat/Km [22]: 267 M⁻¹ s⁻¹
kcat/Km [23]: 65 M⁻¹ s⁻¹
kcat/Km [24]: 3.83 M⁻¹ s⁻¹
kcat/Km [25]: 11.5 M⁻¹ s⁻¹
kcat/Km [26]: 433 M⁻¹ s⁻¹
kcat/Km [27]: 7 M⁻¹ s⁻¹
kcat/Km [28]: 41.7 M⁻¹ s⁻¹
kcat/Km [29]: 283 M⁻¹ s⁻¹
kcat [30]: 0.00327 s⁻¹
kcat [31]: 0.0227 s⁻¹
kcat [32]: 0.0322 s⁻¹
kcat [33]: 0.00267 s⁻¹
kcat [34]: 0.0533 s⁻¹
kcat [35]: 0.165 s⁻¹
kcat [36]: 0.282 s⁻¹
kcat [37]: 0.084 s⁻¹
kcat [38]: 0.433 s⁻¹
kcat [39]: 0.337 s⁻¹
kcat [40]: 0.0095 s⁻¹
kcat [41]: 0.00283 s⁻¹
kcat [42]: 0.0046 s⁻¹
kcat [43]: 0.467 s⁻¹
kcat [44]: 0.00223 s⁻¹
kcat [45]: 0.0217 s⁻¹
kcat [46]: 0.108 s⁻¹
